Experimental data from ChEMBL document CHEMBL5108041, “Identification and validation of novel microtubule suppressors with an imidazopyridine scaffold through structure-based virtual screening and docking” (RSC Med Chem, 2022).
Active and inactive are the calls of the source. The rule behind the calls is not given here.

Tests used:
A549 [1] = experiment: Antiproliferative activity against human A549 cells assessed as cell growth inhibition incubated for 48 hr by MTT assay; conditions: A549, 48 h
MDA-MB-231 [2] = experiment: Antiproliferative activity against human MDA-MB-231 cells assessed as cell growth inhibition at 10 uM incubated for 48 hr by MTT assay; format: functional
Outline: (§1)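 Cells in RPMI with 10% FBS, 1% pen/strep at 37 °C, 5% CO2. […] MTT 0.5 mg ml⁻¹ for 2 h, formazan dissolved in DMSO, A570; viability = OD treated/OD control × 100. Triplicate.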

Tubulin (Homo sapiens) [3] = target: T1, Tubulin (Homo sapiens) (UniProt P68371+Q9H4B7+P0DPH7+P68366+Q13509+Q71U36+P04350+Q3ZCM7+P07437+P68363+Q9BQE3+Q6PEY2+Q13885+Q9BVA1+Q9BUF5); experiment: Inhibition of tubulin polymerization in human A549 cells assessed as inhibition of microtubule spindle formation with irregular morphology at 9 uM incubated for 24 hrs by immunofluorescence assay; format: cell-based
Outline: (§2)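 Fixed in 3.7% paraformaldehyde, permeabilised with 0.1% Triton X-100, blocked with 1% BSA 1 h, anti-β-tubulin mouse mAb overnight at 4 °C, Alexa Fluor 488 secondary, DAPI; fluorescence microscopy.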

MCF7 [4] = experiment: Antiproliferative activity against human MCF7 cells assessed as cell growth inhibition at 10 uM incubated for 48 hr by MTT assay; format: functional; outline: as §1
MDA-MB-231 [5] = experiment: Antiproliferative activity against human MDA-MB-231 cells assessed as cell growth inhibition incubated for 48 hr by MTT assay; format: functional, cell-based
Outline: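 MTT titration: cells seeded 1×10^4/well for 24 h, then treated 48 h at 37 °C, 5% CO2 with 2.5, 5, 10, 20 μM. MTT 0.5 mg ml⁻¹ for 2 h, formazan in DMSO read at 570 nm; viability relative to 0.1% DMSO control. IC50 is the mean of three replicate experiments ± SD.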

MCF7 [6] = experiment: Antiproliferative activity against human MCF7 cells assessed as cell growth inhibition incubated for 48 hr by MTT assay; conditions: MCF7, 48 h
Tubulin (Sus scrofa) [7] = target: T2, Tubulin (Sus scrofa) (UniProt P02554+P02550); experiment: Inhibition of porcine Tubulin polymerization assessed as increase in AUC by measuring fluorescence at 15 uM incubated for 1 hr by fluorescence microscopy; format: protein assay
Tubulin = experiment: Inhibition of tubulin polymerization in human MCF7 cells by ELISA; format: cell-based
A549 [8] = experiment: Antiproliferative activity against human A549 cells assessed as cell growth inhibition at 10 uM incubated for 48 hr by MTT assay; format: functional; outline: as §1
[9] = Antiproliferative activity against human F180 cells assessed as cell growth inhibition at 10 uM incubated for 48 hr by MTT assay; format: toxicity, cell-based; conditions: f180, 48 h; outline: as §1
MCF7 [10] = experiment: Cell cycle arrest in human MCF7 assessed as accumulation at G2/M phase at 6 uM incubated for 24 hrs by propidium iodide staining flow cytometry; format: functional
Outline: (§3)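 MCF-7 cells exposed to 6 μM for 24 h, DMSO vehicle control. Cells harvested, fixed in 70% ethanol on ice 15 min, then stained 1 h at room temperature with PI solution containing 0.1 mg mL⁻¹ RNaseA and 0.05% Triton X-100. DNA content read by flow cytometry; percentage of cells in each phase.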

MCF7 [11] = experiment: Induction of apoptosis in human MCF7 cells assessed as late apoptotic cells at 6 uM incubated for 24 hrs by Annexin V-FITC/propidium iodide staining based flow cytometry (reference value: 0.17 %); format: functional
MCF7 [12] = experiment: Cell cycle arrest in human MCF7 assessed as accumulation at G1 phase at 6 uM incubated for 24 hrs by propidium iodide staining flow cytometry; format: functional; outline: as §3
MCF7 [13] = experiment: Cell cycle arrest in human MCF7 assessed as accumulation at S phase at 6 uM incubated for 24 hrs by propidium iodide staining flow cytometry; format: functional; outline: as §3
MCF7 [14] = experiment: Cell cycle arrest in human MCF7 assessed as accumulation at pre G phase at 6 uM incubated for 24 hrs by propidium iodide staining flow cytometry; format: functional; outline: as §3
Tubulin (Sus scrofa) [15] = target: T2, Tubulin (Sus scrofa); experiment: Inhibition of porcine Tubulin polymerization assessed as decrease in AUC by measuring fluorescence at 15 uM incubated for 1 hr by fluorescence microscopy; format: protein assay
Outline: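 Porcine tubulin at 2 mg ml⁻¹ in 80 mM PIPES, 2 mM MgCl₂, 0.5 mM EGTA pH 6.9, with 10 μM fluorescent reporter, 1 mM GTP and 15% glycerol, in a pre-warmed plate. […] Fluorescence (ex 360, em 450 nm) read once per min for 60 min at 37 °C. Area under the curve scored against the untreated control, taken as 100%.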

MCF7 [16] = experiment: Induction of apoptosis in human MCF7 cells assessed as Bcl-2 level at 6 uM incubated for 24 hrs by ELISA; format: functional
Outline: (§4)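 MCF-7 in RPMI1640 with 10% FBS, exposed to 6 μM for 24 h, lysed in cell extraction buffer, lysate diluted in standard diluent; Bax (pg ml⁻¹) and Bcl2 (ng ml⁻¹) measured by ELISA. Mean of three replicates ± SD.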

MCF7 [17] = experiment: Induction of apoptosis in human MCF7 cells assessed as necrotic cells at 6 uM incubated for 24 hrs by Annexin V-FITC/propidium iodide staining based flow cytometry (reference value: 0.76 %); format: functional
MCF7 [18] = experiment: Induction of apoptosis in human MCF7 cells assessed as Caspase-9 level at 6 uM incubated for 24 hrs by ELISA; format: functional
Outline: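 MCF-7 cells incubated with or without 6 μM for 24 h, washed in PBS, lysed; caspase-9 in lysates quantified by ELISA kit (ng ml⁻¹). Mean of three replicates ± SD.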

MCF7 [19] = experiment: Induction of apoptosis in human MCF7 cells assessed as early apoptotic cells at 6 uM incubated for 24 hrs by Annexin V-FITC/propidium iodide staining based flow cytometry (reference value: 0.55 %); format: functional
MCF7 [20] = experiment: Induction of apoptosis in human MCF7 cells assessed as Bax level at 6 uM incubated for 24 hrs by ELISA; format: functional; outline: as §4
Tubulin (Homo sapiens) [21] = target: T1, Tubulin (Homo sapiens); experiment: Inhibition of tubulin polymerization in human A549 cells assessed as inhibition of microtubule spindle formation with irregular morphology at 13 uM incubated for 24 hrs by immunofluorescence assay; format: cell-based; outline: as §2
[22] = Homo sapiens, MDA-MB-231, 48 h, read-out: IC50

T2 sequence (P02550 whole entry, looked up): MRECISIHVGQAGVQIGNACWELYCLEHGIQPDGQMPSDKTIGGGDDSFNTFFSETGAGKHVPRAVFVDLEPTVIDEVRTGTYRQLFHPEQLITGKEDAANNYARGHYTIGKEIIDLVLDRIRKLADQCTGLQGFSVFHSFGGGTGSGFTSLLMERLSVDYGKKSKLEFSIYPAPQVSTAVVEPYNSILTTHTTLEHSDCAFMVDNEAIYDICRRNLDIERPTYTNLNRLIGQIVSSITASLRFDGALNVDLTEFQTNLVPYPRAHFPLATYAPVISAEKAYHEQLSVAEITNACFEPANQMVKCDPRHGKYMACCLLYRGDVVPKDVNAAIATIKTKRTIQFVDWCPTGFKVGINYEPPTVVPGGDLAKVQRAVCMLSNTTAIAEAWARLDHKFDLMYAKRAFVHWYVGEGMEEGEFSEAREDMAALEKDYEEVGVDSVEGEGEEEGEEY
T2 sequence (P02554 whole entry, looked up): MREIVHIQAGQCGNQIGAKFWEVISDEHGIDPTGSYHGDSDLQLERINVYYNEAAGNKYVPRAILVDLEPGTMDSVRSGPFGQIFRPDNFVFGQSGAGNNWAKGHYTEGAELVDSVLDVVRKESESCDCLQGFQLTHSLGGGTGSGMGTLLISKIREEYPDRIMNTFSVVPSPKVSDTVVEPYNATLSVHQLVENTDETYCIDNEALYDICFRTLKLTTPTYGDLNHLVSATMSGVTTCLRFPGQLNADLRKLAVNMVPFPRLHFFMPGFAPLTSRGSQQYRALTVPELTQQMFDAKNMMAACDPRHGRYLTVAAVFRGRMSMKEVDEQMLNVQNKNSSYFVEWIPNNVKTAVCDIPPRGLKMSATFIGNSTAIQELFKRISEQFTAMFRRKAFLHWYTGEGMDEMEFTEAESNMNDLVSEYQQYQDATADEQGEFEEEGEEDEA

Row | IC50 (A549 [1]) [µM] | IC50 (MDA-MB-231 [5]; [22]) [µM] | IC50 (MCF7 [6]) [µM] | inhibition (Tubulin (Sus scrofa) [7]) | IC50 (Tubulin) [µM] | SMILES | inhibition at 10 µM (MDA-MB-231 [2]) [%] | inhibition at 10 µM (MCF7 [4]) [%] | inhibition at 10 µM (A549 [8]) [%] | Activity [9] | further results
1 | 9.4 | 19.5 | 11 | Active | 12.8 | COc1ccc(C(=O)c2cn(CC(=O)Nc3ccc(F)cc3)c3cc(OC)c(OC)cc3c2=O)cc1 | 50 | 50 | 50 | Toxic | inhibition (Tubulin (Homo sapiens) [3]): Active
2 |  |  |  |  |  | COc1ccc(C2CC(O)=Nc3c2ncn3-c2cccc(C(F)(F)F)c2)cc1O (stereo not given) | 60 | 50 | 40 | Toxic | Activity (MCF7 [10]): 3.38%; Activity (MCF7 [11]): 14.29%; Activity (MCF7 [12]): 53.91%; Activity (MCF7 [13]): 42.71%; Activity (MCF7 [14]): 1.48%; inhibition (Tubulin (Sus scrofa) [15]): Active; Activity (MCF7 [16]): 2.1 ng/mL; Activity (MCF7 [17]): 7.11%; Activity (MCF7 [18]): 13.7 ng/mL; Activity (MCF7 [19]): 5.96%; Activity (MCF7 [20]): 207.6 pg/mL
3 | 0.015 | 0.0193 | 0.0061 |  |  | CC(=O)O[C@H]1C(=O)[C@@]2(C)[C@H]([C@H](OC(=O)c3ccccc3)[C@]3(O)C[C@H](OC(=O)[C@H](O)[C@@H](NC(=O)c4ccccc4)c4ccccc4)C(C)=C1C3(C)C)[C@]1(OC(C)=O)CO[C@@H]1C[C@@H]2O [PACLITAXEL] |  |  |  |  | 
4 | > 20 | > 23 | 23.2 |  |  | CCOc1ccc(C2C3=C(CCCC3=O)Nc3c2c(C)nn3-c2nc(C)cc(C)n2)cc1OC (stereo not given) | 40 | 40 | 40 | Toxic | 
5 | 13.2 |  | 12 | Active | 13.1 | COc1cc2c(=O)c(C(=O)c3ccc(F)cc3)cn(CC(=O)Nc3ccc(F)c(F)c3)c2cc1OC | 80 | 50 | 20 | Toxic | IC50 (MDA-MB-231 [5]; time 48 hrs): 14.1 µM; inhibition (Tubulin (Homo sapiens) [21]): Active
